Experimental data as given in ChEMBL document CHEMBL1828575, “Design, synthesis and antiproliferative activities of biarylolefins based on polyhydroxylated and carbohydrate scaffolds” (Eur J Med Chem, 2011).
Activity calls are given as the source filed them. The rule behind the calls is not given here.

How the values were obtained:
[1] = Cytotoxicity against human NCI60 cells assessed as cellular growth at 10 uM after 48 hrs by SRB assay relative to untreated control; format: functional
Method in brief: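 NCI-60 panel lines grown in RPMI 1640 with 5% FBS and 2 mM L-glutamine. Plated at 5000–40,000 cells/well and preincubated 24 h at 37 °C, 5% CO₂, with time-zero plates fixed in TCA. Compounds, dissolved in DMSO and diluted in medium, were applied for 48 h. Cells were TCA-fixed (10% final for adherent, 16% for suspension) and stained with 0.4% SRB in 1% acetic acid. Dye was solubilised in 10 mM Tris base and read at 515 nm; growth was expressed as a percentage of untreated control.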

PC-3 [2] = experiment: Cytotoxicity against human PC3 cells at 10^-6 M after 72 hrs by MTS assay; format: functional; conditions: PC-3, 72 h, read-out: GI
Method in brief: (§1)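 Preliminary screen at 10^-5 and 10^-6 M. Cells were grown in RPMI with 10% fetal calf serum plus penicillin, streptomycin and fungizone under 5% CO₂, plated in 96-well plates, and dosed 24 h later from DMSO stocks (1% DMSO final, same in controls). After 72 h, MTS was added for 3 h at 37 °C and absorbance read at 490 nm. Inhibition was calculated as (1 − OD treated/OD control) × 100, in triplicate.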

SF-268 [3] = experiment: Cytotoxicity against human SF268 cells at 10^-6 M after 72 hrs by MTS assay; format: functional; conditions: SF-268, 72 h, read-out: GI; method in brief: as §1
SK-OV-3 [4] = experiment: Cytotoxicity against human SKOV3 cells at 10^-6 M after 72 hrs by MTS assay; format: functional; conditions: SK-OV-3, 72 h, read-out: GI; method in brief: as §1
OVCAR-8 [5] = experiment: Cytotoxicity against human OVCAR8 cells at 10^-6 M after 72 hrs by MTS assay; format: functional; conditions: OVCAR-8, 72 h, read-out: GI; method in brief: as §1
MIA PaCa-2 [6] = experiment: Cytotoxicity against human MIAPaCa2 cells at 10^-6 M after 72 hrs by MTS assay; format: functional; conditions: MIA PaCa-2, 72 h, read-out: GI
HL-60 [7] = experiment: Cytotoxicity against human HL60 cells at 10^-6 M after 72 hrs by MTS assay; format: functional; conditions: HL-60, 72 h, read-out: GI
Method in brief: (§2)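 Cells grown in RPMI with 10% fetal calf serum, penicillin, streptomycin and fungizone under 5% CO₂. Plated in 96-well plates and dosed 24 h later with compound in DMSO (1% final DMSO; controls got DMSO alone). After 72 h, MTS was added for 3 h at 37 °C and A490 read. Inhibition = (1 − OD treated/OD control) × 100, in triplicate.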

[8] = Cytotoxicity against human HL60R cells at 10^-6 M after 72 hrs by MTS assay; format: functional; conditions: read-out: GI; method in brief: as §2
K562 [9] = experiment: Cytotoxicity against human K562 cells at 10^-6 M after 72 hrs by MTS assay; format: functional; conditions: K562, 72 h, read-out: GI; method in brief: as §2
HCT-116 [10] = experiment: Cytotoxicity against human HCT116 cells at 10^-5 M after 72 hrs by MTS assay; format: functional; conditions: HCT-116, 72 h, read-out: GI; method in brief: as §2
HT-29 [11] = experiment: Cytotoxicity against human HT-29 cells at 10^-5 M after 72 hrs by MTS assay; format: functional; conditions: HT-29, 72 h, read-out: GI; method in brief: as §2
HCT-15 [12] = experiment: Cytotoxicity against human HCT15 cells at 10^-5 M after 72 hrs by MTS assay; format: functional; conditions: HCT-15, 72 h, read-out: GI; method in brief: as §2
MCF7 [13] = experiment: Cytotoxicity against human MCF7 cells at 10^-5 M after 72 hrs by MTS assay; format: functional; conditions: MCF7, 72 h, read-out: GI
[14] = Cytotoxicity against human MDA231 cells at 10^-5 M after 72 hrs by MTS assay; format: functional; conditions: MDA-MB-231, 72 h, read-out: GI; method in brief: as §1
A549 [15] = experiment: Cytotoxicity against human A549 cells at 10^-5 M after 72 hrs by MTS assay; format: functional; conditions: A549, 72 h, read-out: GI; method in brief: as §2
PC-3 [16] = experiment: Cytotoxicity against human PC3 cells at 10^-5 M after 72 hrs by MTS assay; format: functional; conditions: PC-3, 72 h, read-out: GI; method in brief: as §1
SF-268 [17] = experiment: Cytotoxicity against human SF268 cells at 10^-5 M after 72 hrs by MTS assay; format: functional; conditions: SF-268, 72 h, read-out: GI; method in brief: as §1
SK-OV-3 [18] = experiment: Cytotoxicity against human SKOV3 cells at 10^-5 M after 72 hrs by MTS assay; format: functional; conditions: SK-OV-3, 72 h, read-out: GI; method in brief: as §1
OVCAR-8 [19] = experiment: Cytotoxicity against human OVCAR8 cells at 10^-5 M after 72 hrs by MTS assay; format: functional; conditions: OVCAR-8, 72 h, read-out: GI; method in brief: as §1
MIA PaCa-2 [20] = experiment: Cytotoxicity against human MIAPaCa2 cells at 10^-5 M after 72 hrs by MTS assay; format: functional; conditions: MIA PaCa-2, 72 h, read-out: GI
HL-60 [21] = experiment: Cytotoxicity against human HL60 cells at 10^-5 M after 72 hrs by MTS assay; format: functional; conditions: HL-60, 72 h, read-out: GI; method in brief: as §2
[22] = Cytotoxicity against human HL60R cells at 10^-5 M after 72 hrs by MTS assay; format: functional, HL-60; conditions: read-out: GI; method in brief: as §2
K562 [23] = experiment: Cytotoxicity against human K562 cells at 10^-5 M after 72 hrs by MTS assay; format: functional; conditions: K562, 72 h, read-out: GI; method in brief: as §2
HCT-116 [24] = experiment: Cytotoxicity against human HCT116 cells at 10^-6 M after 72 hrs by MTS assay; format: functional; conditions: HCT-116, 72 h, read-out: GI; method in brief: as §2
HT-29 [25] = experiment: Cytotoxicity against human HT-29 cells at 10^-6 M after 72 hrs by MTS assay; format: functional; conditions: HT-29, 72 h, read-out: GI; method in brief: as §2
HCT-15 [26] = experiment: Cytotoxicity against human HCT15 cells at 10^-6 M after 72 hrs by MTS assay; format: functional; conditions: HCT-15, 72 h, read-out: GI; method in brief: as §2
MCF7 [27] = experiment: Cytotoxicity against human MCF7 cells at 10^-6 M after 72 hrs by MTS assay; format: functional; conditions: MCF7, 72 h, read-out: GI
[28] = Cytotoxicity against human MDA231 cells at 10^-6 M after 72 hrs by MTS assay; format: functional; conditions: MDA-MB-231, 72 h, read-out: GI; method in brief: as §1
A549 [29] = experiment: Cytotoxicity against human A549 cells at 10^-6 M after 72 hrs by MTS assay; format: functional; conditions: A549, 72 h, read-out: GI; method in brief: as §2
Ovis aries = species on record: Ovis aries; experiment: Inhibition of sheep brain tubulin polymerization at 10 uM
Method in brief: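 Microtubule protein from sheep brain, purified by two assembly/disassembly cycles (37 °C/0 °C), in 100 mM MES pH 6.6, 1 mM EGTA, 0.5 mM MgCl₂. Compounds in DMSO were tested at a single concentration, with incubation at 37 °C for 10 min and then 0 °C for 5 min before measuring assembly rate, following a modified Guénard protocol.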

## COc1cc(C(=C2O[C@@H]([C@H](O)CO)[C@H]3OC(C)(C)O[C@@H]23)c2cc(OC)c(OC)c(OC)c2)cc(OC)c1OC
[1]
  Activity: 103%

## COc1ccc(/C(=C2/O[C@@H]([C@H](O)CO)[C@H]3OC(C)(C)O[C@@H]23)c2cc(OC)c(OC)c(OC)c2)cc1O
[1]
  Activity: 79%

## COc1cc(/C(=C2\O[C@@H]([C@H]3COC(C)(C)O3)[C@H]3OC(C)(C)O[C@@H]23)c2cccc([N+](=O)[O-])c2)cc(OC)c1OC
PC-3 [2]
  inhibition of growth at 1 µM: 2%
SF-268 [3]
  inhibition of growth at 1 µM: 12%
SK-OV-3 [4]
  inhibition of growth at 1 µM: 15%
OVCAR-8 [5]
  inhibition of growth at 1 µM: 0%
MIA PaCa-2 [6]
  inhibition of growth at 1 µM: 4%
HL-60 [7]
  inhibition of growth at 1 µM: 2%
[8]
  inhibition of growth at 1 µM: 13%
K562 [9]
  inhibition of growth at 1 µM: 8%
HCT-116 [10]
  inhibition of growth at 10 µM: 8%
HT-29 [11]
  inhibition of growth at 10 µM: 0%
HCT-15 [12]
  inhibition of growth at 10 µM: 5%
MCF7 [13]
  inhibition of growth at 10 µM: 11%
[14]
  inhibition of growth at 10 µM: 16%
A549 [15]
  inhibition of growth at 10 µM: 12%
PC-3 [16]
  inhibition of growth at 10 µM: 0%
SF-268 [17]
  inhibition of growth at 10 µM: 20%
SK-OV-3 [18]
  inhibition of growth at 10 µM: 40%
OVCAR-8 [19]
  inhibition of growth at 10 µM: 0%
MIA PaCa-2 [20]
  inhibition of growth at 10 µM: 0%
HL-60 [21]
  inhibition of growth at 10 µM: 22%
[22]
  inhibition of growth at 10 µM: 29%
K562 [23]
  inhibition of growth at 10 µM: 9%
HCT-116 [24]
  inhibition of growth at 1 µM: 5%
HT-29 [25]
  inhibition of growth at 1 µM: 7%
HCT-15 [26]
  inhibition of growth at 1 µM: 6%
MCF7 [27]
  inhibition of growth at 1 µM: 7%
[28]
  inhibition of growth at 1 µM: 0%
A549 [29]
  inhibition of growth at 1 µM: 10%

## COc1cc(/C(=C2\O[C@@H]([C@H](O)CO)[C@H]3OC(C)(C)O[C@@H]23)c2cccc(N)c2)cc(OC)c1OC
[1]
  Activity: 103%
Ovis aries
  tubulin polymerization inhibition call (active/not active): inactive

## COc1cc(/C(=C2\O[C@@H]([C@H](O)CO)[C@H]3OC(C)(C)O[C@@H]23)c2ccc3c(c2)OCO3)cc(OC)c1OC
[1]
  Activity: 106%

## COc1cc(C(=C(CO)CO)c2ccc3c(c2)OCO3)cc(OC)c1OC
Ovis aries
  tubulin polymerization inhibition call (active/not active): inactive

## COc1cc(/C(=C2/O[C@@H]([C@H](O)CO)[C@H]3OC(C)(C)O[C@@H]23)c2cccc([N+](=O)[O-])c2)cc(OC)c1OC
PC-3 [2]
  inhibition of growth at 1 µM: 1%
SF-268 [3]
  inhibition of growth at 1 µM: 17%
SK-OV-3 [4]
  inhibition of growth at 1 µM: 10%
OVCAR-8 [5]
  inhibition of growth at 1 µM: 0%
MIA PaCa-2 [6]
  inhibition of growth at 1 µM: 0%
HL-60 [7]
  inhibition of growth at 1 µM: 11%
[8]
  inhibition of growth at 1 µM: 6%
K562 [9]
  inhibition of growth at 1 µM: 0%
HCT-116 [10]
  inhibition of growth at 10 µM: 0%
HT-29 [11]
  inhibition of growth at 10 µM: 4%
HCT-15 [12]
  inhibition of growth at 10 µM: 6%
MCF7 [13]
  inhibition of growth at 10 µM: 14%
[14]
  inhibition of growth at 10 µM: 0%
A549 [15]
  inhibition of growth at 10 µM: 14%
PC-3 [16]
  inhibition of growth at 10 µM: 23%
SF-268 [17]
  inhibition of growth at 10 µM: 26%
SK-OV-3 [18]
  inhibition of growth at 10 µM: 16%
OVCAR-8 [19]
  inhibition of growth at 10 µM: 0%
MIA PaCa-2 [20]
  inhibition of growth at 10 µM: 0%
HL-60 [21]
  inhibition of growth at 10 µM: 10%
[22]
  inhibition of growth at 10 µM: 11%
K562 [23]
  inhibition of growth at 10 µM: 18%
HCT-116 [24]
  inhibition of growth at 1 µM: 0%
HT-29 [25]
  inhibition of growth at 1 µM: 4%
HCT-15 [26]
  inhibition of growth at 1 µM: 10%
MCF7 [27]
  inhibition of growth at 1 µM: 4%
[28]
  inhibition of growth at 1 µM: 0%
A549 [29]
  inhibition of growth at 1 µM: 8%

## COc1cc(/C(=C2\O[C@@H]([C@H]3COC(C)(C)O3)[C@H]3OC(C)(C)O[C@@H]23)c2cccc(N)c2)cc(OC)c1OC
[1]
  Activity: 102%
